≈ marks a conversion by molar mass, not a printed value.
Tests used:
Interstitial collagenase = biological target: T1, Interstitial collagenase (Homo sapiens, UniProt P03956); assay: Inhibition of catalytic domain MMP1
T1 sequence (P03956 whole entry): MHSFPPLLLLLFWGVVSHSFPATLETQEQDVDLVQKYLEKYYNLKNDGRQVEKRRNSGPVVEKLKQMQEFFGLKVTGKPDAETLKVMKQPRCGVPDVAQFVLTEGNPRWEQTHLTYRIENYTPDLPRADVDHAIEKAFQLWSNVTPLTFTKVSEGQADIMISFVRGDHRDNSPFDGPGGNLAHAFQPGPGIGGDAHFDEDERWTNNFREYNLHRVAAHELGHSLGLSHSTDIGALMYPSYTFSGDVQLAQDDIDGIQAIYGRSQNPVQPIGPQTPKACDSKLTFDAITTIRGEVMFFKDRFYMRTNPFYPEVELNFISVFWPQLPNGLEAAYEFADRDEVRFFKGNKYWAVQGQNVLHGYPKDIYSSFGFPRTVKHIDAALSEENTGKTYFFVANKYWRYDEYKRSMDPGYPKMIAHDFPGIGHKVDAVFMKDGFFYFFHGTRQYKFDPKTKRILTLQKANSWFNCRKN

[1] = biological target: T2, 72 kDa type IV collagenase (Homo sapiens, UniProt P08253); assay: Inhibition of full length MMP2
Target sequence in this assay (P08253 whole entry, the tested form may be a part): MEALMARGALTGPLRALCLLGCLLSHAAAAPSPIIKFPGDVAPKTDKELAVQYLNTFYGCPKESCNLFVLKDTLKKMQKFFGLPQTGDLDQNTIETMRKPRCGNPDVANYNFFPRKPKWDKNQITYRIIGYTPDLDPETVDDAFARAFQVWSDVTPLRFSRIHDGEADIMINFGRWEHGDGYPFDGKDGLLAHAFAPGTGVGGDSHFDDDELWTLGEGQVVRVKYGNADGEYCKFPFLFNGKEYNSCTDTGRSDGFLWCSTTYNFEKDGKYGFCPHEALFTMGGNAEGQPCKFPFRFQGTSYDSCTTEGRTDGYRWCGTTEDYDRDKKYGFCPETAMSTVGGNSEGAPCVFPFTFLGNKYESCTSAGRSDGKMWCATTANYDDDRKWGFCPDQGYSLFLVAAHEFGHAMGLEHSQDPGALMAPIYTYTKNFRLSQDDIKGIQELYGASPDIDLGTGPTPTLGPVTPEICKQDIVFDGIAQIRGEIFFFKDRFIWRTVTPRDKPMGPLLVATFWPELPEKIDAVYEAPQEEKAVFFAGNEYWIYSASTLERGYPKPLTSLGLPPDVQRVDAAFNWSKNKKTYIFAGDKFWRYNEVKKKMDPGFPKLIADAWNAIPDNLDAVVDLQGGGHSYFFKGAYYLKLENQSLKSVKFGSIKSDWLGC

[2] = biological target: T3, Matrix metalloproteinase-9 (Homo sapiens, UniProt P14780); assay: Inhibition of catalytic domain MMP9
T3 sequence (P14780 whole entry, the tested form may be a part): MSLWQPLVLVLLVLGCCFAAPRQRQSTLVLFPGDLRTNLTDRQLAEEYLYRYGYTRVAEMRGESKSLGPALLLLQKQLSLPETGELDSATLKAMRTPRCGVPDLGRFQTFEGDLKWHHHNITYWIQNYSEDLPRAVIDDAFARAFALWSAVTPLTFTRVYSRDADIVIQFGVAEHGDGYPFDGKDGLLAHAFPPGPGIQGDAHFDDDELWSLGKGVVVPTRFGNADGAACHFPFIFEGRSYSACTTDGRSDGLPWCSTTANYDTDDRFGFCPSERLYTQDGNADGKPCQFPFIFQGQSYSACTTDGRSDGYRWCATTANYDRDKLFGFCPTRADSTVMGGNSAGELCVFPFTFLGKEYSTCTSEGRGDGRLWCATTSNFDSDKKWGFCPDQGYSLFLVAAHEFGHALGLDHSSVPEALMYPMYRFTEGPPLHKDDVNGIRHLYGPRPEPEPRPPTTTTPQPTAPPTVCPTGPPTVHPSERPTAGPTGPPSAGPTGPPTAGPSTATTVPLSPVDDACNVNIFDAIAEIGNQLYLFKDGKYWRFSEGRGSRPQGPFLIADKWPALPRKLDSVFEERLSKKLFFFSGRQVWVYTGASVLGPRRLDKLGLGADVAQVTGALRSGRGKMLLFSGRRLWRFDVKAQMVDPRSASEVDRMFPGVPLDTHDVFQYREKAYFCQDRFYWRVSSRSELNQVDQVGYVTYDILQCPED
Procedure, shortened: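 Peptide-cleavage FRET assay using MMP-1 and -9 catalytic domains or full-length MMP-2, each titrated to give linear velocity. Enzyme was preincubated with inhibitor for 1 h at room temperature in 50 mM Hepes pH 7.4, 10 mM CaCl2, 0.05% Brij-35, final DMSO 0.04%. Eu/QSY7-labelled peptide substrate was then added for 15 min at room temperature, and liberated Eu fluorescence was read.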

[3] = Solubility in water at pH 7; format: physicochemical
[4] = Solubility in water at pH 2; format: physicochemical
[5] = Volume of distribution in rat at steady state at 0.5 mg/kg, iv; format: ADME, organism-based; design: dose 0.5 mg/kg, route intravenous; conditions: in vivo, read-out: Vdss
Procedure, shortened: (§1)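 Rats, n=4 per group, single intravenous dose of 0.5 mg/kg. Plasma Cmax was taken at t = 5 min. Apparent elimination half-life, AUC, steady-state volume of distribution and clearance were derived from the plasma profile. Values are means of the 4 animals.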

[6] = Half life in rat at 0.5 mg/kg, iv; format: ADME, organism-based; design: dose 0.5 mg/kg, route intravenous; conditions: in vivo; procedure, shortened: as §1
[7] = AUC in rat at 0.5 mg/kg, iv; format: ADME, organism-based; design: dose 0.5 mg/kg, route intravenous; conditions: plasma; procedure, shortened: as §1
[8] = Clearance in rat at 0.5 mg/kg, iv; format: ADME, organism-based; design: dose 0.5 mg/kg, route intravenous; conditions: in vivo; procedure, shortened: as §1
[9] = Cmax in rat at 0.5 mg/kg, iv; format: ADME, organism-based; design: dose 0.5 mg/kg, route intravenous; conditions: in vivo; procedure, shortened: as §1
[10] = Selectivity ratio, IC50 for full length MMP2 to IC50 for catalytic domain MMP9
Procedure, shortened: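 Full-length MMP-2 and MMP-9 catalytic domain, each titrated for linear velocity, in 50 mM Hepes pH 7.4, 10 mM CaCl2, 0.05% Brij-35. Preincubated 1 h at room temperature with compound dilutions (final DMSO 0.04%). Eu/QSY7-quenched peptide substrate added for 15 min at room temperature; cleavage read as Eu fluorescence. Triplicate 16-point curves, nonlinear regression; ratio is MMP-2 IC50/MMP-9 IC50.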

[11] = biological target: T3, Matrix metalloproteinase-9; assay: Inhibition of MMP9 catalytic domain at 10 uM
[12] = biological target: T2, 72 kDa type IV collagenase; assay: Inhibition of full length MMP2 at 10 uM
Target sequence in this assay (P08253 110-660 limits assumed): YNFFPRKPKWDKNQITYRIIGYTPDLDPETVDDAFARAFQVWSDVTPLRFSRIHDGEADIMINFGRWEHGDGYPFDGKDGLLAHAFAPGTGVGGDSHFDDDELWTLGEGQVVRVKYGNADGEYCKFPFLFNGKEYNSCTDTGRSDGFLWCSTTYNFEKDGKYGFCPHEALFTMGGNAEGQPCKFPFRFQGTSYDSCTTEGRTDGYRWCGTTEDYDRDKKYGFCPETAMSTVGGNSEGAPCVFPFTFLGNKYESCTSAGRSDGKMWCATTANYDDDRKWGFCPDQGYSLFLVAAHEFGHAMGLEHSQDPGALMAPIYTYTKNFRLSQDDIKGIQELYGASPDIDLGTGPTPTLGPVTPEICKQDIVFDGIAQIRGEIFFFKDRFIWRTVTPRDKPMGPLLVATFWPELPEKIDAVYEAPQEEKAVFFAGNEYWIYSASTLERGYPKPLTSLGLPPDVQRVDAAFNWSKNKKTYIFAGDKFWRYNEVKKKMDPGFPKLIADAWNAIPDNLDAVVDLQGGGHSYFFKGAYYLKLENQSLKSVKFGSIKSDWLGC

[13] = Stability in human liver microsomes
[14] = Stability in rat liver microsomes

Row | IC50 [1] [nM] | IC50 [2] [nM] | Ratio IC50 [10] | Compound | further results
1 | 147 | 383 |  | CS(=O)(=O)N(CC(=O)NO)c1ccc(Oc2ccccc2)cc1 | IC50 (Interstitial collagenase): > 10000 nM
2 |  |  |  | Cc1ccc(Oc2ccc(N(C[C@H](O)C(=O)NO)S(C)(=O)=O)cc2)cc1 | solubility [3]: 28 µg/mL (≈ 73.6 µM); solubility [4]: < 5 µg/mL; Vd [5]: 1.4 L/kg; half-life [6]: 25.8 min; AUC [7]: 180 ng·h/mL; clearance [8]: 47.5 mL/min/kg; Cmax [9]: 1300 nM
3 |  |  | 1.2 | CS(=O)(=O)N(C[C@H](O)C(=O)NO)c1ccc(C#Cc2ccc(Cl)cc2)cc1 | 
4 | 247 | 39 | 6.3 | CS(=O)(=O)N(C[C@H](O)C(=O)NO)c1ccc(Oc2ccccc2)cc1 | 
5 | 67 | 12 |  | Cc1ccc(Oc2ccc(N(C[C@@H](O)C(=O)NO)S(C)(=O)=O)cc2)cc1 | 
6 |  |  |  | Cc1ccc(Oc2ccc(N(C[C@H](O)C(=O)O)S(C)(=O)=O)cc2)cc1 | inhibition [11]: < 10%; inhibition [12]: < 10%
7 | 142 | 28 | 5.1 | CCS(=O)(=O)N(C[C@H](O)C(=O)NO)c1ccc(Oc2ccc(C)cc2)cc1 | 
8 |  |  | 5.8 | Cc1ccc(Oc2ccc(N(C[C@H](O)C(=O)NO)S(=O)(=O)Cc3cccnc3)cc2)cc1 | 
9 | 297 | 54 | 5.5 | Cc1ccc(Sc2ccc(N(C[C@H](O)C(=O)NO)S(C)(=O)=O)cc2)cc1 | 
10 | 73 | 31 |  | Cc1ccc(Oc2ccc(N(CC(=O)NO)S(C)(=O)=O)cc2)cc1 | 
11 | 36 | 3.8 |  | CO[C@@H](CN(c1ccc(Oc2ccc(C)cc2)cc1)S(C)(=O)=O)C(=O)NO | 
12 | 61 | 6.6 |  | Cc1ccc(Oc2ccc(N(CCC(=O)NO)S(C)(=O)=O)cc2)cc1 | IC50 (Interstitial collagenase): > 10000 nM
13 | 2920 | 1490 | 1.9 | CS(=O)(=O)N(C[C@H](O)C(=O)NO)c1ccc(OCc2ccc(C(F)(F)F)cc2)cc1 | IC50 (Interstitial collagenase): > 10000 nM
14 | 1260 | 933 |  | CC(=O)N(C[C@H](O)C(=O)NO)c1ccc(Oc2ccc(Cl)cc2)cc1 | 
15 | 893 | 984 | 0.9 | CS(=O)(=O)N(C[C@H](O)C(=O)NO)c1ccc(OCc2ccc(Cl)cc2)cc1 | IC50 (Interstitial collagenase): > 10000 nM
16 | 32 |  | 0.4 | COc1ccc(C#Cc2ccc(N(C[C@H](O)C(=O)NO)S(C)(=O)=O)cc2)cc1 | IC50 (Interstitial collagenase): > 10000 nM
17 | 283 | 104 | 2.7 | CS(=O)(=O)N(C[C@H](O)C(=O)NO)c1ccc(Sc2ccc(F)cc2)cc1 | 
18 |  | 13 |  | CO[C@H](CN(c1ccc(Oc2ccc(C)cc2)cc1)S(C)(=O)=O)C(=O)NO | 
19 |  |  | 4.1 | CCCS(=O)(=O)N(C[C@H](O)C(=O)NO)c1ccc(Oc2ccc(C)cc2)cc1 | 
20 | 20 | 5.5 |  | Cc1ccc(Oc2ccc(N(CC(C)(O)C(=O)NO)S(C)(=O)=O)cc2)cc1 (racemic) | solubility [3]: 28 µg/mL (≈ 71 µM); IC50 (Interstitial collagenase): > 10000 nM; solubility [4]: < 5 µg/mL; Vd [5]: 1.5 L/kg; half-life [6]: 43.2 min; AUC [7]: 220 ng·h/mL; clearance [8]: 41.5 mL/min/kg; Cmax [9]: 1500 nM; half-life [13]: 103 min; half-life [14]: 10 min
21 |  |  | 9.9 | CS(=O)(=O)N(C[C@H](O)C(=O)NO)c1ccc(Oc2ccc(C(F)(F)F)cc2)cc1 | 
22 |  |  | 6.3 | Cc1ccc(Oc2ccc(N(C[C@H](O)C(=O)NO)S(=O)(=O)Cc3ccccc3)cc2)cc1 | 
23 | 286 | 242 |  | CC(C)C(=O)N(C[C@H](O)C(=O)NO)c1ccc(Oc2ccc(Cl)cc2)cc1 | 
24 |  |  | 7.4 | CS(=O)(=O)N(C[C@H](O)C(=O)NO)c1ccc(Oc2ccc(Cl)cc2)cc1 | 
25 |  |  |  | CS(=O)(=O)N(C[C@H](O)C(=O)NO)c1ccc(-c2ccccc2)cc1 | inhibition [11]: 79%; inhibition [12]: 87%
26 | 2320 | 4820 | 0.5 | CS(=O)(=O)N(C[C@H](O)C(=O)NO)c1ccc(OCc2ccc(F)cc2)cc1 | IC50 (Interstitial collagenase): > 10000 nM
27 |  |  | 6.4 | Cc1ccc(Oc2ccc(N(C[C@H](O)C(=O)NO)S(=O)(=O)Cc3ccncc3)cc2)cc1 | 
28 | > 10000 | > 10000 |  | CS(=O)(=O)N(C[C@H](O)C(=O)NO)c1ccc(S(=O)(=O)c2ccccc2)cc1 | 
29 | 47 | 44 | 1.1 | Cc1ccc(C#Cc2ccc(N(C[C@H](O)C(=O)NO)S(C)(=O)=O)cc2)cc1 | 

Source: ChEMBL document CHEMBL1142348, “beta-N-Biaryl ether sulfonamide hydroxamates as potent gelatinase inhibitors: part 1. Design, synthesis, and lead identification” (Bioorg Med Chem Lett, 2008)
